In ChEMBL document CHEMBL6177937, “Design, synthesis, and biological evaluation of novel thiazole derivatives as PI3K/mTOR dual inhibitors” (RSC Med Chem, 2024):

Columns and labels:
CCRF-CEM = experiment: Growth inhibition of human CCRF-CEM cells measured after 48 hrs by SRB assay; assay type: functional
Procedure, shortened: (§1)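 NCI 60-line format with five concentrations (10-fold or ½-log serial dilutions) from DMSO stocks in medium with 50 μg/mL gentamicin. Cells preincubated 24 h, then exposed 48 h at 37°C, 5% CO2. Time-zero plates TCA-fixed. SRB absorbance read at 515 nm. GI50 taken from [(Ti−Tz)/(C−Tz)]×100 = 50. Out-of-range values are expressed as > or < the highest or lowest concentration tested.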

K562 = experiment: Growth inhibition of human K562 cells measured after 48 hrs by SRB assay; assay type: functional; procedure, shortened: as §1
MOLT-4 = experiment: Growth inhibition of human MOLT-4 cells measured after 48 hrs by SRB assay; assay type: functional; procedure, shortened: as §1
RPMI-8226 = experiment: Growth inhibition of human RPMI-8226 cells measured after 48 hrs by SRB assay; assay type: functional
Procedure, shortened: (§2)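 NCI 60-line SRB screen: cells seeded […], grown 24 h at 37°C, 5% CO2, then exposed 48 h to five concentrations (10-fold or ½-log dilutions from DMSO stock). Adherent cells fixed with cold TCA (final 10%), suspension cells with 80% TCA (final 16%); SRB stained, read at 515 nm. GI50 from time-zero, control and treated absorbances.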

EKVX = experiment: Growth inhibition of human EKVX cells measured after 48 hrs by SRB assay; assay type: functional; procedure, shortened: as §1
HOP-62 = experiment: Growth inhibition of human HOP-62 cells measured after 48 hrs by SRB assay; assay type: functional; procedure, shortened: as §1
HOP-92 = experiment: Growth inhibition of human HOP-92 cells measured after 48 hrs by SRB assay; assay type: functional; procedure, shortened: as §1
NCI-H226 = experiment: Growth inhibition of human NCI-H226 cells measured after 48 hrs by SRB assay; assay type: functional; procedure, shortened: as §1
NCI-H460 = experiment: Growth inhibition of human NCI-H460 cells measured after 48 hrs by SRB assay; assay type: functional; procedure, shortened: as §1
HCC 2998 = experiment: Growth inhibition of human HCC 2998 cells measured after 48 hrs by SRB assay; assay type: functional; procedure, shortened: as §1
HCT-15 = experiment: Growth inhibition of human HCT-15 cells measured after 48 hrs by SRB assay; assay type: functional; procedure, shortened: as §1
HT-29 = experiment: Growth inhibition of human HT-29 cells measured after 48 hrs by SRB assay; assay type: functional; procedure, shortened: as §1
KM12 = experiment: Growth inhibition of human KM12 cells measured after 48 hrs by SRB assay; assay type: functional; procedure, shortened: as §1
SF-268 = experiment: Growth inhibition of human SF-268 cells measured after 48 hrs by SRB assay; assay type: functional; procedure, shortened: as §2
SF-539 = experiment: Growth inhibition of human SF-539 cells measured after 48 hrs by SRB assay; assay type: functional; procedure, shortened: as §2
SNB-75 = experiment: Growth inhibition of human SNB-75 cells measured after 48 hrs by SRB assay; assay type: functional; procedure, shortened: as §2
U-251 = experiment: Growth inhibition of human U-251 cells measured after 48 hrs by SRB assay; assay type: functional; procedure, shortened: as §2
LOX IMVI = experiment: Growth inhibition of human LOX IMVI cells measured after 48 hrs by SRB assay; assay type: functional; settings: for CC50: read-out: LC50 (the source's name); procedure, shortened: as §1
MDA-MB-435 = experiment: Growth inhibition of human MDA-MB-435 cells measured after 48 hrs by SRB assay; assay type: functional; procedure, shortened: as §1
SK-MEL-2 = experiment: Growth inhibition of human SK-MEL-2 cells measured after 48 hrs by SRB assay; assay type: functional; procedure, shortened: as §2
SK-MEL-28 = experiment: Growth inhibition of human SK-MEL-28 cells measured after 48 hrs by SRB assay; assay type: functional; procedure, shortened: as §2
SK-MEL-5 = experiment: Growth inhibition of human SK-MEL-5 cells measured after 48 hrs by SRB assay; assay type: functional; procedure, shortened: as §2
UACC-257 = experiment: Growth inhibition of human UACC-257 cells measured after 48 hrs by SRB assay; assay type: functional; settings: for CC50: read-out: LC50 (the source's name); procedure, shortened: as §2
OVCAR-3 = experiment: Growth inhibition of human OVCAR-3 cells measured after 48 hrs by SRB assay; assay type: functional; procedure, shortened: as §1
OVCAR-4 = experiment: Growth inhibition of human OVCAR-4 cells measured after 48 hrs by SRB assay; assay type: functional; procedure, shortened: as §1
OVCAR-8 = experiment: Growth inhibition of human OVCAR-8 cells measured after 48 hrs by SRB assay; assay type: functional; procedure, shortened: as §1
NCI/ADR-RES = experiment: Growth inhibition of human NCI/ADR-RES cells measured after 48 hrs by SRB assay; assay type: functional; procedure, shortened: as §1
786-0 = experiment: Growth inhibition of human 786-0 cells measured after 48 hrs by SRB assay; assay type: functional; settings: for CC50: read-out: LC50 (the source's name); procedure, shortened: as §1
CAKI-1 = experiment: Growth inhibition of human CAKI-1 cells measured after 48 hrs by SRB assay; assay type: functional; procedure, shortened: as §1
SN12C = experiment: Growth inhibition of human SN12C cells measured after 48 hrs by SRB assay; assay type: functional; procedure, shortened: as §2
TK-10 = experiment: Growth inhibition of human TK-10 cells measured after 48 hrs by SRB assay; assay type: functional; procedure, shortened: as §2
PC-3 = experiment: Growth inhibition of human PC-3 cells measured after 48 hrs by SRB assay; assay type: functional; procedure, shortened: as §2
BT-549 = experiment: Growth inhibition of human BT-549 cells measured after 48 hrs by SRB assay; assay type: functional; procedure, shortened: as §1
[1] = target: Serine/threonine-protein kinase mTOR (Homo sapiens, UniProt P42345); experiment: Inhibition of recombinant human N-terminal FLAG-tagged mTOR (1362 to end residues) expressed in baculovirus infected Sf21 insect cells using ULight-4E-BP1 as substrate measured after 30 mins by LANCE ultra assay
HL-60 [2] = experiment: Induction of apoptosis in human HL-60 cells assessed as late apoptotic cells measured after 24 hrs by Annexin-V/propidium iodide staining based flow cytometry (reference value: 0.61%); assay type: functional
HL-60 [3] = experiment: Induction of apoptosis in human HL-60 cells assessed as necrotic cells measured after 24 hrs by Annexin-V/propidium iodide staining based flow cytometry (reference value: 0.61%); assay type: functional
HL-60 [4] = experiment: Induction of apoptosis in human HL-60 cells assessed as increase in caspase-3 level measured after 24 hrs by ELISA relative to control

SMILES: CCOc1cc(/C=N/Nc2nc(-c3cccc([N+](=O)[O-])c3)cs2)ccc1O
- GI50 (CCRF-CEM): 2.03 µM
- TGI (CCRF-CEM): 29.6 µM
- GI50 (K562): 3.05 µM
- TGI (K562): 34.3 µM
- GI50 (MOLT-4): 1.74 µM
- TGI (MOLT-4): 5.94 µM
- GI50 (RPMI-8226): 3.03 µM
- TGI (RPMI-8226): > 100 µM
- GI50 (EKVX): 3.17 µM
- TGI (EKVX): 16.4 µM
- GI50 (HOP-62): 2.51 µM
- TGI (HOP-62): 6.92 µM
- GI50 (HOP-92): 3.2 µM
- TGI (HOP-92): 30.9 µM
- GI50 (NCI-H226): 2.36 µM
- TGI (NCI-H226): 6.22 µM
- GI50 (NCI-H460): 2.4 µM
- TGI (NCI-H460): 5.81 µM
- GI50 (HCC 2998): 3.43 µM
- TGI (HCC 2998): 19.8 µM
- GI50 (HCT-15): 2.86 µM
- TGI (HCT-15): 11.8 µM
- GI50 (HT-29): 33.7 µM
- TGI (HT-29): > 100 µM
- GI50 (KM12): 1.94 µM
- TGI (KM12): 3.63 µM
- GI50 (SF-268): 3.45 µM
- TGI (SF-268): 27.4 µM
- GI50 (SF-539): 1.78 µM
- TGI (SF-539): 4.15 µM
- GI50 (SNB-75): 2.72 µM
- TGI (SNB-75): 13.1 µM
- GI50 (U-251): 3.08 µM
- TGI (U-251): 14.1 µM
- GI50 (LOX IMVI): 1.73 µM
- TGI (LOX IMVI): 3.59 µM
- CC50 (LOX IMVI): 7.46 µM
- GI50 (MDA-MB-435): 2.7 µM
- TGI (MDA-MB-435): 9.14 µM
- GI50 (SK-MEL-2): 2.48 µM
- TGI (SK-MEL-2): 6.75 µM
- GI50 (SK-MEL-28): 2.27 µM
- TGI (SK-MEL-28): 5.97 µM
- GI50 (SK-MEL-5): 2.73 µM
- TGI (SK-MEL-5): 9.14 µM
- GI50 (UACC-257): 1.71 µM
- TGI (UACC-257): 3.23 µM
- CC50 (UACC-257): 6.08 µM
- GI50 (OVCAR-3): 2.31 µM
- TGI (OVCAR-3): 4.43 µM
- GI50 (OVCAR-4): 2.41 µM
- TGI (OVCAR-4): 8.05 µM
- GI50 (OVCAR-8): 2.84 µM
- TGI (OVCAR-8): 9.63 µM
- GI50 (NCI/ADR-RES): 2.72 µM
- TGI (NCI/ADR-RES): 8.59 µM
- GI50 (786-0): 2.75 µM
- TGI (786-0): 8.68 µM
- CC50 (786-0): 81.8 µM
- GI50 (CAKI-1): 2.18 µM
- TGI (CAKI-1): 6.88 µM
- GI50 (SN12C): 2.41 µM
- TGI (SN12C): 9.9 µM
- GI50 (TK-10): 4.42 µM
- TGI (TK-10): 16.1 µM
- GI50 (PC-3): 2.54 µM
- TGI (PC-3): 11.4 µM
- GI50 (BT-549): 2.84 µM
- TGI (BT-549): 8.12 µM
- IC50 [1]: 0.221 µM
- Activity (HL-60 [2]): 16.27%
- Activity (HL-60 [3]): 4.93%
- fold change (FC) (HL-60 [4]): 4.61

SMILES: O=[N+]([O-])c1cc(/C=N/Nc2nc(-c3ccc(Cl)cc3)cs2)ccc1Cl
- GI50 (CCRF-CEM): 3.62 µM
- TGI (CCRF-CEM): 52.9 µM
- GI50 (K562): 5.86 µM
- TGI (K562): 66.4 µM
- GI50 (MOLT-4): 3.43 µM
- TGI (MOLT-4): 24.1 µM
- GI50 (RPMI-8226): 2.31 µM
- TGI (RPMI-8226): 6.29 µM
- GI50 (EKVX): 10.3 µM
- TGI (EKVX): 22.9 µM
- GI50 (HOP-62): 8.87 µM
- TGI (HOP-62): 22.4 µM
- GI50 (HOP-92): 2.59 µM
- TGI (HOP-92): 10.8 µM
- GI50 (NCI-H226): 4.21 µM
- TGI (NCI-H226): 32.6 µM
- GI50 (NCI-H460): 13.6 µM
- TGI (NCI-H460): 26.5 µM
- GI50 (HCC 2998): 1.87 µM
- TGI (HCC 2998): 3.55 µM
- GI50 (HCT-15): 13.1 µM
- TGI (HCT-15): 42.1 µM
- GI50 (HT-29): 3.6 µM
- TGI (HT-29): 15.4 µM
- GI50 (KM12): 1.88 µM
- TGI (KM12): 3.58 µM
- GI50 (SF-268): 8.44 µM
- TGI (SF-268): 31.8 µM
- GI50 (SF-539): 16.3 µM
- TGI (SF-539): 31.1 µM
- GI50 (SNB-75): 14.8 µM
- TGI (SNB-75): 40.1 µM
- GI50 (U-251): 4.37 µM
- TGI (U-251): 17 µM
- GI50 (LOX IMVI): 3.91 µM
- TGI (LOX IMVI): > 100 µM
- CC50 (LOX IMVI): > 100 µM
- GI50 (MDA-MB-435): 23.2 µM
- TGI (MDA-MB-435): 98.3 µM
- GI50 (SK-MEL-2): 24 µM
- TGI (SK-MEL-2): 81.5 µM
- GI50 (SK-MEL-28): 17.2 µM
- TGI (SK-MEL-28): 46.4 µM
- GI50 (SK-MEL-5): 10.3 µM
- TGI (SK-MEL-5): 24.5 µM
- GI50 (UACC-257): 7.52 µM
- TGI (UACC-257): 22 µM
- CC50 (UACC-257): 51.6 µM
- GI50 (OVCAR-3): 1.73 µM
- TGI (OVCAR-3): 3.13 µM
- GI50 (OVCAR-4): 8.25 µM
- TGI (OVCAR-4): 35.9 µM
- GI50 (OVCAR-8): 14.9 µM
- TGI (OVCAR-8): 54.1 µM
- GI50 (NCI/ADR-RES): 16.8 µM
- TGI (NCI/ADR-RES): 41.5 µM
- GI50 (786-0): 19.8 µM
- TGI (786-0): 61.3 µM
- CC50 (786-0): > 100 µM
- GI50 (CAKI-1): 14.6 µM
- TGI (CAKI-1): 32.1 µM
- GI50 (SN12C): 15.1 µM
- TGI (SN12C): 61.5 µM
- GI50 (TK-10): 28.1 µM
- TGI (TK-10): 84 µM
- GI50 (PC-3): 1.91 µM
- TGI (PC-3): 4.46 µM
- GI50 (BT-549): 14.5 µM
- TGI (BT-549): 40.4 µM
- IC50 [1]: 0.896 µM
- Activity (HL-60 [2]): 17.92%
- Activity (HL-60 [3]): 3.64%
- fold change (FC) (HL-60 [4]): 3.48
